Consider one compound from ChEMBL document CHEMBL4371095, “Triazole-Based Inhibitors of the Wnt/β-Catenin Signaling Pathway Improve Glucose and Lipid Metabolisms in Diet-Induced Obese Mice” (J Med Chem, 2019).

Activity calls are given as the source filed them. The rule behind the calls is not given here.

Usually IC50 stands for the concentration that inhibits the measured activity by half. In general, Kd refers to the equilibrium constant for the complex coming apart.

Series [1] in a line: Toxicity in high fat diet fed C57BL/6J mouse assessed as serum cholesterol level at 40 mg/kg, ip administered every 2 days for 11 weeks (reference value: 316 +/- 25 mg/dl). It is filed as organism-based. The settings on record: in vivo.
Series [2] relates to Mus musculus. The experiment in a line: Decrease in serum cholesterol level in high fat diet fed C57BL/6J mouse at 40 mg/kg, ip administered every 2 days for 11 weeks. The class given is functional, organism-based. Summed up:
(§1)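 Male mice, 8 weeks old, 24–27 g, given a 45% kcal fat diet for 6 weeks, then dosed i.p. every 2 days in corn oil vehicle with the diet continued. Sacrifice was about 24 h after the last dose. Liver was examined by H&E. Liver and serum triglyceride were measured by kit. Serum chemistry was included, and liver/body weight ratio was calculated.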

Series [3] is described as follows: Toxicity in high fat diet fed C57BL/6J mouse assessed as serum ALT level at 40 mg/kg, ip administered every 2 days for 11 weeks (reference value: 63.3 +/- 26.9 U/L). It is filed as organism-based. The settings on record: in vivo.
In another series the target is Axin-1 (Homo sapiens) (UniProt O15169). The series can be described thus: Stabilization of Axin1 in human HuH7 cells assessed as decrease in lipid accumulation at 5 uM after 36 hrs by nile red staining based fluorescence microscopic method. It is filed as cell-based. In outline: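 Huh7 cells on collagen I-coated coverslips were treated with 5 μM compound for 36 h, then with 200 μM sodium oleate for a further 12–16 h. Cells were stained with 1 μM Nile red in HBSS for 10 min at 37 °C in the dark and imaged by fluorescence microscopy at 552/636 nm.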
Sequence of Axin-1 (Homo sapiens) (O15169 whole entry): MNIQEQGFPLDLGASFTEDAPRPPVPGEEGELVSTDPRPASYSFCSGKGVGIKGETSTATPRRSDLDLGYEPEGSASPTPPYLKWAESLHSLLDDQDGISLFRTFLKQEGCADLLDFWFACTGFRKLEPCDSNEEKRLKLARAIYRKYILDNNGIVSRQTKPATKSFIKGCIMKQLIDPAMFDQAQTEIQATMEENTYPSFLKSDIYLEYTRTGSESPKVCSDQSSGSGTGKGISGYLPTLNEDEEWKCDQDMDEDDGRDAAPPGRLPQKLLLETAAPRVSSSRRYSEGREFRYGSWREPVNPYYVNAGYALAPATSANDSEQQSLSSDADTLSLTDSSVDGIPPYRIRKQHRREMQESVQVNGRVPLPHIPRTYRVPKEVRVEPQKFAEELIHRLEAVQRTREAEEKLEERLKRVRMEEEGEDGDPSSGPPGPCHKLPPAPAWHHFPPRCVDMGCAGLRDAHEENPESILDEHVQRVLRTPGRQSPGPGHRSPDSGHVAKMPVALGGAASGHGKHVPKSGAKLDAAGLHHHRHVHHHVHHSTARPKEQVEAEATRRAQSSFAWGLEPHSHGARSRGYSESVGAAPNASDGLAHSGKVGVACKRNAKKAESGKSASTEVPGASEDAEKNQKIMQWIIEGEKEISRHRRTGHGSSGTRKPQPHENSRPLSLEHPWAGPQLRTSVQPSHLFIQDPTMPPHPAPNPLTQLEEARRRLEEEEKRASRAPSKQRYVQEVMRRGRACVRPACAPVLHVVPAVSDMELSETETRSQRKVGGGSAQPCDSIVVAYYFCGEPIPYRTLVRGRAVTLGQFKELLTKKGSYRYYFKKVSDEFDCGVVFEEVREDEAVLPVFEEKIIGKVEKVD

The test system of series [4] is Mus musculus. The series can be described thus: Decrease in hepatic GCK mRNA level in high fat diet fed C57BL/6J mouse at 40 mg/kg, ip administered every 2 days for 11 weeks by qPCR analysis. The class given is functional, organism-based. Summed up: (§2)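 Male mice, 8 weeks old, fed a 45% kcal fat diet for 6 weeks, then dosed i.p. every 2 days in corn oil vehicle for 11 weeks. Liver mRNA of the indicated genes was quantified at sacrifice; mean ± SEM, n = 5 per group.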
(In general: Real-time PCR tracks product formation cycle by cycle.)

Series [5] deals with HEK293. The series can be described thus: Growth inhibition of HEK293 cells harboring Wnt after 24 hrs by CellTiter-Fluor assay. It is filed as cell-based. The settings on record: human, hek293, 24 h. Summed up:
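HEK293 cells stably carrying the TOPFlash reporter were plated at 2000/well in DMEM with 10% FBS and incubated overnight. Compound was added with recombinant human Wnt-3a, then incubated 24 h at 37 °C. CellTiter-Fluor reagent was added and fluorescence read after 30 min at 37 °C.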

Series [6] concerns Mus musculus. The series can be described thus: Decrease in liver weight adjusted by body weight gain in high fat diet fed C57BL/6J mouse at 40 mg/kg, ip administered every 2 days for 11 weeks. The class given is functional, organism-based. In outline: as §1
Series [7] in a line: Inhibition of LiCl activated Wnt/beta-catenin signaling (unknown origin) expressed in HEK293 cells harboring TCF/LEF-responsive luciferase preincubated with cells followed by LiCl addition and measured after 24 hrs by luciferase reporter gene assay. The class given is cell-based. The note with it: Homo sapiens. In outline:
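HEK293 cells carrying the TCF/LEF TOPFlash firefly luciferase reporter were stimulated with LiCl and treated with compound for 24 h. Luminescence was read, and IC50 was fitted from concentration–response data; mean ± S.D., n = 4.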
Background: In a reporter assay the amount or activity of a reporter protein is the signal.

Series [8] relates to Mus musculus. The experiment in a line: Effect on hepatic […] mRNA level in normal chow diet fed C57BL/6J mouse at 40 mg/kg, ip administered every 2 days for 11 weeks by qPCR analysis. It is filed as ADME, organism-based. The note with it: in vivo. In outline:
(§3)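 Male mice, 8 weeks old, kept on normal chow throughout and dosed i.p. every 2 days in corn oil vehicle for 11 weeks. Body weight gain, liver/body weight ratio, and liver mRNA of the indicated genes were measured at sacrifice; mean ± SEM, n = 5 per group where stated.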

Series [9] deals with Mus musculus. The series can be described thus: Effect on hepatic PEPCK mRNA level in normal chow diet fed C57BL/6J mouse at 40 mg/kg, ip administered every 2 days for 11 weeks by qPCR analysis. The settings on record: in vivo. It is filed as ADME, organism-based. Summed up: as §3
Series [10] has as its system Mus musculus. The series can be described thus: Effect on hepatic ACOT4 mRNA level in normal chow diet fed C57BL/6J mouse at 40 mg/kg, ip administered every 2 days for 11 weeks by qPCR analysis. The class given is ADME, organism-based. The settings on record: in vivo. Summed up:
as §3

Series [11] deals with Mus musculus. The experiment in a line: Effect on body weight gain in normal chow diet fed C57BL/6J mouse at 40 mg/kg, ip administered every 2 days for 11 weeks. It is filed as ADME, organism-based. The note with it: in vivo. In outline: as §3
Series [12] relates to Mus musculus. The experiment in a line: Antidiabetic activity in high fat diet fed C57BL/6J mouse assessed as improvement in glucose tolerance at 40 mg/kg, ip administered every 2 days for 11 weeks followed by glucose-challenge and measured up to 120 mins by IPGTT. It is filed as functional, organism-based. Summed up:
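Male mice, 8 weeks old, fed a 45% kcal fat diet for 6 weeks, then dosed i.p. every 2 days in corn oil vehicle alongside the continued diet. IPGTT was done before and at the end of treatment: 6–8 h fast, then glucose 2 g/kg i.p. in saline. Tail-vein blood glucose was read by glucometer over time, and AUC was derived; mean ± SEM, n = 5 per group.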

Series [13] is filed under the species Mus musculus. The experiment in a line: Inhibition of Wnt/beta-catenin/Axin signaling in mouse hepatocytes assessed as decrease in FASN mRNA level at 5 uM by qPCR analysis. It is filed as cell-based. Summed up:
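Normal mouse hepatocytes were treated with 5 μM compound, and lipogenic and gluconeogenic gene mRNA was measured by qPCR; mean ± S.D. of triplicates.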

Series [14] is described as follows: Toxicity in high fat diet fed C57BL/6J mouse assessed as serum total bilirubin level at 40 mg/kg, ip administered every 2 days for 11 weeks (reference value: 0.2 mg/dl). The settings on record: in vivo. The class given is organism-based.
The test system of series [15] is HEK293. The series can be described thus: Inhibition of Wnt3a activated Wnt/beta-catenin/Axin signaling (unknown origin) expressed in HEK293 cells assessed as degradation of beta-catenin by measuring decrease in beta-catenin protein expression at 1 to 10 uM after 2 hrs by Western blot method. It is filed as cell-based. The settings on record: Homo sapiens. Summed up:
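HEK293 cells stimulated with WNT3a were treated with compound for 2 h. Cells were lysed in 10 mM HEPES, 100 μM EDTA, 10 mM KCl, 0.5% NP40, protein was quantified by BCA, and β-catenin and Axin1 were resolved on 10% SDS-PAGE and immunoblotted.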

The subject of series [16] is Mus musculus. The series can be described thus: Decrease in hepatic PEPCK mRNA level in high fat diet fed C57BL/6J mouse at 40 mg/kg, ip administered every 2 days for 11 weeks by qPCR analysis. The class given is functional, organism-based. Summed up: as §2
A short description of series [17]: Toxicity in high fat diet fed C57BL/6J mouse assessed as serum uric acid level at 40 mg/kg, ip administered every 2 days for 11 weeks (reference value: 6.3 +/- 0.5 mg/dl). It is filed as organism-based. The settings on record: in vivo.
Series [18] concerns Mus musculus. The experiment in a line: Effect on liver weight adjusted by body weight gain in normal chow diet fed C57BL/6J mouse at 40 mg/kg, ip administered every 2 days for 11 weeks. It is filed as ADME, organism-based. The note with it: in vivo. In outline: as §3
The subject of series [19] is HEK293. The series can be described thus: Inhibition of Wnt/beta-catenin signaling (unknown origin) expressed in HEK293 cells harboring TCF/LEF-responsive luciferase assessed as luminescence at 20 nM measured after 24 hrs by luciferase reporter gene assay relative to control. Details: scale not given: the % may be the effect or the level left. The class given is cell-based. The settings on record: Homo sapiens. Summed up: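 HEK293 cells carrying siRNA knockdown of GSK3β, Axin or CK1α (36 h transfection) were treated with or without 20 nM compound for 24 h. TCF/LEF reporter luminescence was read relative to control, mean ± S.D., n = 3.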

Series [20] concerns the target Glycogen synthase kinase-3 beta (Homo sapiens, UniProt P49841). The experiment in a line: Binding affinity to recombinant full length human N-terminal GST-tagged GSK3beta expressed in sf9 cells by SPR analysis. In outline: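 Recombinant GST-tagged human GSK3β. Binding was measured by surface plasmon resonance at a biosensor core facility, and K_D was determined.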
A general note: Surface plasmon resonance follows binding to a sensor surface in real time, without labels.

Sequence of Glycogen synthase kinase-3 beta (P49841 whole entry): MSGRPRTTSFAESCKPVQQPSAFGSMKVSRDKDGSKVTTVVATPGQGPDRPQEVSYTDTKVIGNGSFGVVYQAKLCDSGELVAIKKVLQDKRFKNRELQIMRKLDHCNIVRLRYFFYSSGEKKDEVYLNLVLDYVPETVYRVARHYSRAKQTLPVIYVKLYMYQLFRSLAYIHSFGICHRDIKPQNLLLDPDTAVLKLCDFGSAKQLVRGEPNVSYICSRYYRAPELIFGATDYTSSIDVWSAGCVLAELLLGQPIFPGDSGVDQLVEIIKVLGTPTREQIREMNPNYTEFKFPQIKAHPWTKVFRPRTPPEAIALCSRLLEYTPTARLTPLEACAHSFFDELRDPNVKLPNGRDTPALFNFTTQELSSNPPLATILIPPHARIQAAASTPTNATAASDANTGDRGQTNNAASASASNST

Regarding `Cc1ccccc1-n1nnc(C(=O)Nc2ccc3ccccc3n2)c1C`, the Activity was 223 mg/dL in [1]; 21 U/L in [3]; “Non-Toxic” in the series on Mus musculus [8]; “Non-Toxic” with Mus musculus [9]; “Non-Toxic” in the series with Mus musculus [10]; “Non-Toxic” in the series with Mus musculus [11]. Moreover, the Activity in [14] was 0.2 mg/dL; in series [17], 4.8 mg/dL; with Mus musculus [18], “Non-Toxic”; with HEK293 [19] it was 40%. Also, the result in the series on Mus musculus [2], at Axin-1 (Homo sapiens), with Mus musculus [4], with Mus musculus [6], with Mus musculus [12] and in the series with Mus musculus [16] was Active. Moreover, the “growth inhibition (GI)” value in the series on HEK293 [5] is reported as “Non-Toxic”. For the same compound, it took 6 nM to reach half-maximal inhibition in series [7] (IC50). Besides, the inhibition result in the series filed under Mus musculus [13] and with HEK293 [15] was “Active” throughout. For the same compound, the Kd in [20] worked out at 4300 nM.
